Experimental data as given in publication PMC12676294 (ACS Omega, 2025).

Assay: Potentiometric titration: protonation constants of the ligands
Assay type: physicochemical
Details: T = 25.0 °C; I = 0.1 M KNO3
Summary of the method: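 Ligand (about 1 mM, 16 mL) with 5–9 mM HClO4 titrated with carbonate-free NaOH (about 0.1 M) under argon with stirring, at 25.0 ± 0.1 °C in 0.1 M KNO3. Glass electrode calibrated as an H+ concentration probe by Gran's method; pKw fixed at 13.78. Points accepted at drift <0.5 mV/min, pH 2–12, 55–130 points per dataset. Stepwise constants were refined from the titration curves.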

Stepwise protonation constant Log K, HL: 5.1 (1)
SMILES: NC(=O)CN1CCNC(=O)c2cccc(n2)C(=O)NCCN(CC(N)=O)CC1 [Py2am, 2-[9-(Carbamoylmethyl)-2,13-dioxo-3,6,9,12,18-pentaazabicyclo[12.3.1]octadeca-1(17),14(18),15-trien-6-yl]acetamide]
